In ChEMBL document CHEMBL1126180, “4-substituted 2-alkoxytetrahydrofurans as potent and long-lasting PAF antagonists” (J Med Chem, 1992):
Where “and” joins values, the source holds several entries; their conditions need not be identical. Equal values may be shown once. Calls of active or inactive are those of the source. The rule behind the calls is not given here.

What was measured:
[1] = Dose required (i.v.) to reduce the lowering of arterial blood pressure caused by PAF in rats.; details: Rattus norvegicus
[2] = species on record: Mus musculus; assay: Percent protection of PAF-induced mortality in mice after 2 hr; assay type: functional; set-up: concentration or dose not given beside the values
Procedure, shortened: (§1)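 Duration study in male Swiss mice (22–26 g). Single 1 mg/kg iv dose of test compound at time 0. C18-PAF 100 µg/kg plus propranolol 1 mg/kg given iv via tail vein at the stated time after dosing, 10–40 mice per time point.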

[3] = system: Mus musculus; assay: Compound was evaluated for the inhibition of PAF-induced mortality in mice, after intravenous administration of the drug; assay type: functional; details: read-out: ID50 (the source's name)
[4] = species on record: Mus musculus; assay: Percent protection of PAF-induced mortality in mice after 3h; assay type: functional; set-up: concentration or dose not given beside the values
Procedure, shortened: as §1

[5] = species on record: Mus musculus; assay: Percent protection of PAF-induced mortality in mice after 5h; NP means no protection; assay type: functional, organism-based
Procedure, shortened: (§2)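 Male Swiss mice (22–26 g) given compound as a single 1 mg/kg iv dose at time 0. At the stated time, C18-PAF 100 µg/kg plus propranolol 1 mg/kg injected into a lateral tail vein. […] 10–40 mice per time point.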

[6] = species on record: Mus musculus; assay: Percent protection of PAF-induced mortality in mice after 24 hr; assay type: functional; set-up: concentration or dose not given beside the values
Procedure, shortened: as §1

[7] = species on record: Mus musculus; assay: Percent protection of PAF-induced mortality in mice after 7 hr; assay type: functional; set-up: concentration or dose not given beside the values
Procedure, shortened: as §1

[8] = species on record: Mus musculus; assay: Percent protection of PAF-induced mortality in mice after 17h; assay type: functional; set-up: concentration or dose not given beside the values
Procedure, shortened: as §1

[9] = species on record: Mus musculus; assay: Percent protection of PAF-induced mortality in mice after 0.5 hr; assay type: functional; set-up: concentration or dose not given beside the values
Procedure, shortened: as §1

[10] = species on record: Mus musculus; assay: Percent protection of PAF-induced mortality in mice after 5 hr; assay type: functional; set-up: concentration or dose not given beside the values
Procedure, shortened: as §1

[11] = species on record: Mus musculus; assay: Percent protection of PAF-induced mortality in mice after 7h; NP means no protection; assay type: functional, organism-based
Procedure, shortened: as §2

SMILES	ID50 [1]	Protection [2]	ED50 [3]	Protection [4]	Protection [5]	Protection [6]	Protection [7]	Protection [8]	Protection [9]	Protection [10]	Protection [11]
CC[n+]1ccccc1CN(C(C)=O)C(=O)OCC1COC(OCCC(C)C)C1 (configuration not stated)	0.21 mg/kg										
CC[n+]1ccccc1CN(C(C)=O)C(=O)OCC1COC(OCCC(c2ccccc2)c2ccccc2)C1 (configuration not stated)	0.11 mg/kg										
CC[n+]1ccccc1CN(C(C)=O)C(=O)OCC1COC(OCCCCCCOCCCc2ccccc2)C1.[I-] (configuration not stated)	0.06 mg/kg	100%	0.073 mg/kg	50%	inactive						
CCCCCCCCCCOCCCCCCOC1CC(COC(=O)N(Cc2cccc[n+]2CC)C(C)=O)CO1.[I-] (configuration not stated)	0.004 mg/kg	100%	0.0064 mg/kg	100%		51%	88%	40%	100%	100%	
CC[n+]1ccccc1CN(C(C)=O)C(=O)OCC1COC(OCCCCCCCCCCCCCCCCOC)C1.[I-] (configuration not stated)	0.04 mg/kg	100%	0.0076 mg/kg	66%					100%	59%	inactive
CCCCCCCCCCCCCCCCCCNC(=O)OCC(COC(=O)N(Cc1cccc[n+]1CC)C(C)=O)OC.[Cl-] (configuration not stated) [CV-6209]	0.0078 mg/kg	100%	0.022 mg/kg	100%		48%	100%	95%	100%	100%	
CCCCCCCCCCCCCCCCCCOC1CC(COC(=O)N(Cc2cccc[n+]2CC)C(C)=O)CO1.[Cl-] (configuration not stated)	0.026 mg/kg and 0.025 mg/kg	100%	0.023 mg/kg	100%		48%	95%	81%	100%	100%	
CC[n+]1ccccc1CN(C(C)=O)C(=O)OCC1COC(OCCCc2ccccc2)C1 (configuration not stated)	0.12 mg/kg										
CC[n+]1ccccc1CN(C(C)=O)C(=O)OCC1COC(OCCCCCCOCc2ccc(-c3ccccc3)cc2)C1 (configuration not stated)	0.012 mg/kg										
CCCCCCCCCCCCCCCCOC1CC(COC(=O)N(Cc2cccc[n+]2CC)C(C)=O)CO1.[I-] (configuration not stated)	0.01 mg/kg	100%	0.024 mg/kg	88%		44%	64%	65%	100%	61%	
CCCCCCCCCCCCCCCCCCO[C@@H]1C[C@H](COC(=O)N(Cc2cccc[n+]2CC)C(C)=O)CO1.[I-]	0.066 mg/kg		0.03 mg/kg			38%	100%	67%			
CCOC1CC(COC(=O)N(Cc2cccc[n+]2CC)C(C)=O)CO1 (configuration not stated)	2.3 mg/kg										
C=CCCCCCCOCCCCCCOC1CC(COC(=O)N(Cc2cccc[n+]2CC)C(C)=O)CO1.[I-] (configuration not stated)	0.063 mg/kg	100%	0.024 mg/kg	88%			40%	20%		63%	
CCCCCCCCCCCCCCCCCCOC1C[C@H](COC(=O)N(Cc2cccc[n+]2CC)C(C)=O)CO1.[I-] (some centres not stated)	0.031 mg/kg		0.012 mg/kg			60%	100%	93%		100%	
CCCCCCCCCCCCCCCCCC1CC(COC(=O)N(Cc2cccc[n+]2CC)C(C)=O)CO1.[I-] (configuration not stated)	0.05 mg/kg	16%	0.36 mg/kg	16%	inactive				100%		
CCCCCCCCCCCCCCCCCCOCC1CC(COC(=O)N(Cc2cccc[n+]2CC)C(C)=O)CO1.[Cl-] (configuration not stated)	0.011 mg/kg		0.026 mg/kg	100%		33%	100%	44%		100%	
CCCCCCCCCCCCCCCCOCC1CC(COC(=O)N(Cc2cccc[n+]2CC)C(C)=O)CO1.[Cl-] (configuration not stated)	0.027 mg/kg	100%	0.031 mg/kg	75%		17%	65%	44%		54%	
CC[n+]1ccccc1CN(C(C)=O)C(=O)OCC1COC(OCCCCCCOCCCCCc2ccccc2)C1.[I-] (configuration not stated)	0.021 mg/kg	100%	0.0083 mg/kg	100%		38%	80%	38%	100%	89%	
CCCCCCCCCCCCCCCCCCCCOC1CC(COC(=O)N(Cc2cccc[n+]2CC)C(C)=O)CO1 (configuration not stated)	0.048 mg/kg										
